Bioassay records deposited in PubChem BioAssay by several laboratories.
Pyk2 oligo antag = antagonists of Pyk2 self-association, primary screen, Q293 cells, FERM NanoBiT luminescence, HTS; Protein-tyrosine kinase 2-beta (Homo sapiens), Q14289; AID 1347419, 2020; stronger effect = lower value; z-score (the deposit names both 25 µM and 10 µM); 99,000 compounds, 0.83% hits;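 active = Z-score of -3 or lower, scaled per plate to the spread of control and sample wells; inactive = z-score above -3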;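 note: negative z-score means lost luminescence so less FERM oligomerization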
ERa SRC1 inh = ERα–SRC-1 coactivator interaction inhibitors, primary screen, biochemical, TR-FRET, ERα LBD, estradiol-bound. TR-FRET ER-alpha LBD / SRC-1 peptide. inhibition, % at 25.6 µM. 86,000 compounds, 1.7% hits; in the data active = inhibition above about 50%;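 note: 0% = receptor plus peptide control and 100% = peptide only without receptor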
ERb coact inh = inhibitors of ERβ-SRC1 coactivator interaction, primary screen, biochemical, TR-FRET, ERβ LBD, SRC-1 peptide; inhibition, % at 25.6 µM; Estrogen receptor beta (Homo sapiens), Q92731; TR-FRET ER-beta LBD / SRC1-Cy5 peptide binding; receptor agonist-loaded with 1 µM estradiol; 86,000 compounds, 1.3% hits; AID 633, 2007;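 active = compounds whose percent inhibition of the receptor-coactivator binding signal exceeds about 50% in the single-dose screen, limit read from the data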;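 note: 0% = receptor plus peptide wells without compound and 100% = peptide-only wells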
Target sequence (Q92731 whole entry, looked up, the tested form may be a part): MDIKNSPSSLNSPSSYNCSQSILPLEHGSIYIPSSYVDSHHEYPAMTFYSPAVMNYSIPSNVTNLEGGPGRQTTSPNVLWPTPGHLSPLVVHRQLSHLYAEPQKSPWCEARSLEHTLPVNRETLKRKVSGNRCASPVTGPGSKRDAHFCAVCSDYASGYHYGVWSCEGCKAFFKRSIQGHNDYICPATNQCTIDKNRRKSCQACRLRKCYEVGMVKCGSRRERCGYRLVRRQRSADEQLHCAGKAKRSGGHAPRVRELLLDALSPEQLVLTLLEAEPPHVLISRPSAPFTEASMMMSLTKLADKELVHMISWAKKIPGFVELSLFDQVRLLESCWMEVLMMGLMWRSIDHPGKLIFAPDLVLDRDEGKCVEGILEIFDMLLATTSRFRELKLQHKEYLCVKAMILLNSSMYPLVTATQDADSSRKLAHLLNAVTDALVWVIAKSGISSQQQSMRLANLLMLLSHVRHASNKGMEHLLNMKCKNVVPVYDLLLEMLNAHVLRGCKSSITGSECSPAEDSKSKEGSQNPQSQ
SF-1 act = activators of human SF-1, primary screen, cell-based, CHO-K1, Gal4-SF-1 LBD, luciferase luminescence. Steroidogenic factor 1 (Homo sapiens), Q13285. CHO-K1 Gal4-SF-1 LBD luciferase reporter; % increase over DMSO SF-1-specific signal. activation, % at 10 µM. 65,000 compounds, 1.9% hits. AID 522, 2006;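 active = activation above the mean activation of all tested compounds plus 3 SD, cut at about 50% in these data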
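Assay system – CHO-K1 cells with Gal4–hSF-1 LBD chimera plus Gal4-driven luciferase · Quantity – 4,000 cells per well · Times – compound added 1 h post-seeding, 20 h exposure at 37 °C, 5% CO2 · Measured by – luciferase light emission · Benchmarks – DMSO and mock-transfected background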
RORA act = activators of orphan receptor RORA, primary screen, cell-based, luminescence; Nuclear receptor ROR-alpha (Homo sapiens), P35398; 65,000 compounds, 1.5% hits; activation, % at 10 µM; AID 560, 2006; CHO-K1 Gal4-RORA LBD luciferase reporter; percent increase over mock-subtracted basal signal;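 active = activation above the mean of all tested compounds plus 3 SD, cut at about 49% in these data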;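 note: 0% = DMSO-treated RORA cells and 100% = added signal equal to DMSO minus mock-transfected cells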
ERa coact pot = enhancers of ERα–SRC-1 coactivator binding, primary screen, biochemical, TR-FRET, ERα LBD, low estradiol | Estrogen receptor (Homo sapiens), P03372 | AID 639, 2007 | 86,000 compounds, 1.3% hits | TR-FRET ERalpha-LBD/SRC-Cy5 coactivator binding, 2 h; 100 = basal binding, no effect | coactivator binding (% of control), % at 25.6 µM; in the data active = activity above about 200%;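 note: binding measured in presence of low estradiol as agonist stimulus; 0% = peptide alone without receptor and 100% = receptor with peptide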
An asterisk follows results filed as active; . = not tested or not shown; [ ] = remark or other dose. In the library only some 4.8% were active in any assay of this set; here they are far more common.

SMILES | Pyk2 oligo antag | ERa SRC1 inh | ERb coact inh | SF-1 act | RORA act | ERa coact pot
Clc1ccc(OCc2nnc(-c3ccccc3Br)o2)cc1 | 1.1 | 9 | 4 | 8 | 17 | 86
O=C(NCCSCc1ccco1)Nc1ccc(Cl)cc1 | 1.8 | -6 | -4 | 65* | 46 | 104
COc1cccc2cc(C(=O)Nc3cccnc3N3CCOCC3)c(=O)oc12 | 1.1 | -18 | 1 | -4 | -2 | 289*
CCOC(=O)Cn1c(-c2nonc2NC(=O)c2ccccc2F)nc2ccccc21 | -2.5 | 25 | 29 | . | . | 322*
CCN(CC)c1ccc2c(c1)oc(=O)c1c(Cl)cc(=O)oc12 | 0.7 | -6 | -7 | 17 | 22 | 309*
Cc1csc(-c2coc3cc(O)cc(C)c3c2=O)n1 | -1.3 | 7 | 15 | 68* | 66* | 74
CN1CCN(C(c2ccc(F)cc2)c2nnnn2Cc2cccs2)CC1 (configuration not stated) | -0.22 | -3 | 0 | -2 | 3 | 124
Cc1cc(NC(=O)c2ccc(S(=O)(=O)N3CCCC3)cc2)nc2c1c(=O)oc1ccccc12 | 0.32 | 4 | -1 | -8 | 5 | 132
Cc1ccccc1-c1cc(C(=O)Nc2sc(C(=O)OC(C)C)c(C)c2C#N)c2ccccc2n1 | -3.9* | . | . | . | . | .
CC(C)Oc1cc(O)c2c(=O)c(-c3ccc(O)cc3)coc2c1 | . | -8 | -6 | 58* | 46 | 69
N#Cc1c(N)c(C(=O)c2ccc(Br)cc2)n2c1CCC2 | 1 | -10 | -5 | 24 | -12 | 96
Cc1cccc2cc3c(N)c(C(=O)Nc4ccc(N5CCOCC5)cc4)sc3nc12 | -3.4* | . | . | . | . | .
CCC(=O)Nc1cccc(-c2nnc(SCC(=O)c3ccccc3)n2C)c1 | 0.36 | 5 | -6 | 44 | 61* | 107
COC(=O)c1c(C)cc(C)n2c1nc1ccccc12 | 0.36 | 4 | 0 | 6 | -8 | 115
COc1ccc(NC(=O)c2cc3ccccc3o2)cc1 | -0.26 | -26 | -33 | 54* | 53* | 107
CCCCCCn1c(SCC(=O)Nc2cc(C)on2)nc2ccccc2c1=O | 0.46 | 10 | 15 | -34 | 12 | 138
Cc1c(Cc2c(Cl)cccc2Cl)c(=O)ccn1C(C)c1ccccc1 (configuration not stated) | -1.1 | . | . | . | . | .
c1cnc(N2CCN(c3ncnc4c3oc3ccccc34)CC2)nc1 | . | -8 | -7 | -13 | -10 | 108
O=C1c2ccccc2-c2nnc(-c3ccccc3)cc21 | -0.52 | . | . | . | . | .
Cc1c(C(=O)Nc2ccncc2)sc2nc(-c3ccccc3)cn12 | . | 14 | -4 | -15 | -20 | 214*[fluorescence artefact?]
CCSc1nc(-c2ccc(OC)cc2)n(-c2nc3ccccc3s2)n1 | -0.67 | -29 | -27 | 0 | -16 | 117
Cn1nnnc1SCc1ccc(C(=O)Nc2nccs2)cc1 | 0.3 | -3 | -10 | 57* | 44 | 68
CCNc1ccc(Br)cc(C(=O)/C=C/c2ccc(Cl)cc2Cl)c1=O | 0.13 | 85*[fluorescence artefact?] | 76*[fluorescence artefact?] | . | . | 101
O=C1NN(c2ccc(Cl)c(Cl)c2)C(=O)/C1=C/c1cccc(OC(=O)c2cccs2)c1 | . | 51* | 28 | . | . | 66
CCC(=O)Nc1c(C#N)c2nc3ccccc3nc2n1-c1ccccc1C | -1 | 7 | 18 | 10 | -7 | 124
SMILES | Pyk2 oligo antag | ERa SRC1 inh | ERb coact inh | SF-1 act | RORA act | ERa coact pot
COC(=O)[C@H](C)NC(=O)NC1CCN(Cc2ccccc2)CC1 | -0.09 | -10 | 33 | . | . | 88
COCC(C)n1c(C)cc(C(=O)COC(=O)c2ccc(N3CCCC3=O)cc2)c1C (configuration not stated) | -0.2 | -2 | 1 | -6 | -3 | 121
COc1ccc(N2C(=O)C3CCCN3C2c2ccccc2Cl)cc1 (configuration not stated) | . | 1 | -2 | 1 | 0 | 115
Brc1ccc(-c2nc3ccccc3s2)s1 | -1.1 | 3 | 4 | 54* | 48 | 134
C=CCn1c(=O)c2ccccc2n2c(SCC(N)=O)nnc12 | 0.58 | -5 | 6 | . | . | 99
COc1ccc(S(=O)(=O)Cc2ccc(C(=O)N3CCN(c4cccc(C)c4)C(C)C3)o2)cc1 (configuration not stated) | . | -7 | -11 | 28 | 55* | 104
COc1ccc(OC)c(C2Nc3nc4ccccc4n3C(C)=C2C(=O)Nc2ccc(C)cc2C)c1 (configuration not stated) | -0.38 | 5 | -10 | . | . | 98
Nc1ccc2nc3n(c(=O)c2c1)CCC3 | . | 11 | 18 | -16 | -11 | 215*
Cc1ccc(C)c(N(C(=O)Cn2nnc(-c3cccs3)n2)C(C(=O)NC2CC2)c2ccc(C)o2)c1 (configuration not stated) | -4.3* | 2 | 5 | 8 | 9 | 112
COc1cc(C(=O)Nc2nc(-c3cccs3)cs2)cc(OC)c1OC | -4.3* | -8 | 3 | 13 | -6 | 116
Cc1cc(-c2ccccc2C(=O)O)on1 | -0.97 | 6 | 4 | -8 | 26 | 111
O=C(NC(Cc1ccccc1)C(=O)O)/C(=C\c1ccc(F)cc1)NC(=O)c1ccccc1 (configuration not stated) | -0.41 | . | . | . | . | .
Cc1[nH]nc(N=CC2=C(O)CC(c3ccco3)CC2=O)c1-c1ccc(Cl)cc1 (configuration not stated) | -2.1 | 9 | 6 | . | . | 118
CCOc1ccc(-n2c(SCC(=O)Nc3nccs3)nc3c(c2=O)SCC3)cc1 | . | 77*[fluorescence artefact?] | 48 | -3 | 16 | 78
O=C(NCc1ccccc1)/C(NC(=O)c1ccccc1)=C(/Sc1ccccn1)c1ccccc1 | -4.1* | 0 | -8 | . | . | 119
